Reference: ChEMBL document CHEMBL4257590, “Semisynthesis of Platensimycin Derivatives with Antibiotic Activities in Mice via Suzuki-Miyaura Cross-Coupling Reactions” (J Med Chem, 2018)
Values after ≈ are worked out from the molar mass of the structure shown. Active and inactive are the calls of the source. No cut-off for these calls is given here.

What was measured:
Staphylococcus aureus [1] = assay: Antibacterial activity against methicillin-resistant Staphylococcus aureus isolate 4 after 16 hrs by agar dilution method; assay type: functional; conditions: isolate 4, 16 h
In short: (§1)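 Agar dilution in LB agar with compound (from methanol solutions) at final 0.5–64 μg/ml per plate. Strains grown 16 h at 37 °C, 250 rpm in LB broth, adjusted to OD600 0.25±0.05, diluted 10^4-fold; 2 μl spotted per plate, incubated 16 h at 37 °C. MIC = lowest concentration with no visible colonies; at least two independent experiments. Linezolid and PTM as controls.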

Staphylococcus aureus [2] = assay: Antibacterial activity against methicillin-resistant Staphylococcus aureus isolate 5 after 16 hrs by agar dilution method; assay type: functional; conditions: isolate 5, 16 h; in short: as §1
Staphylococcus aureus [3] = assay: Antibacterial activity against Staphylococcus aureus ATCC 29213 after 16 hrs by agar dilution method; assay type: functional; conditions: ATCC 29213, 16 h; in short: as §1
Staphylococcus aureus [4] = assay: Antibacterial activity against methicillin-sensitive Staphylococcus aureus isolate 1 after 16 hrs by agar dilution method; assay type: functional; conditions: isolate 1, 16 h; in short: as §1
Staphylococcus aureus [5] = assay: Antibacterial activity against methicillin-resistant Staphylococcus aureus isolate 6 after 16 hrs by agar dilution method; assay type: functional; conditions: isolate 6, 16 h; in short: as §1
Staphylococcus aureus [6] = assay: Antibacterial activity against methicillin-resistant Staphylococcus aureus isolate 3 after 16 hrs by agar dilution method; assay type: functional; conditions: isolate 3, 16 h; in short: as §1
Staphylococcus aureus [7] = assay: Antibacterial activity against methicillin-sensitive Staphylococcus aureus isolate 2 after 16 hrs by agar dilution method; assay type: functional; conditions: isolate 2, 16 h; in short: as §1
Staphylococcus aureus [8] = assay: Antibacterial activity against methicillin-resistant Staphylococcus aureus infected in C57BL/6J mouse assessed as reduction in bacterial load in kidney at 50 mg/kg, ip administered 1 and 5 hrs postinfection and measured at 12 hrs post bacterial infection; assay type: functional, organism-based
In short: (§2)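 Female C57BL/6J mice, 6–8 weeks, 18–21 g, infected ip with 2 × 10^7 CFU MRSA in 0.2 ml saline with 5% hog gastric mucin. Dosed ip 50 mg/kg at 1 and 5 h post-infection; test agents at 5 mg/mL in 12.5% DMSO/30% propanediol/30% PEG400/27.5% saline, vancomycin in saline, saline control. At 12 h blood and homogenized kidneys plated on LB agar overnight at 37 °C for CFU; n = 5, mean ± SEM, unpaired two-tailed t-test.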

Mus musculus = assay: Toxicity in C57BL/6J mouse infected with methicillin-resistant Staphylococcus aureus assessed as effect on mouse body weight at 10 mg/kg, ip administered 1 and 5 hrs postinfection and measured for 7 days; assay type: organism-based; conditions: in vivo, 168 h
In short: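 Lethal peritonitis: female C57BL/6J mice, 6–8 weeks, 18–21 g, infected ip with 2 × 10^7 CFU MRSA in 0.5 ml saline with 5% (w/v) mucin. Treated ip 0.2 mL/mouse at 1 and 5 h post-infection (n = 5/group): 50 mg/kg at 5 mg/mL in 12.5% DMSO vehicle, or 10 mg/kg at 1 mg/mL in 2.5% DMSO/30% propanediol/30% PEG400/37.5% saline; vancomycin in saline, saline control. Checked twice daily for survival and body weight over 7 days.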

Staphylococcus aureus [9] = assay: Antibacterial activity against methicillin-resistant Staphylococcus aureus infected in C57BL/6J mouse assessed as reduction in bacterial load in blood at 50 mg/kg, ip administered 1 and 5 hrs postinfection and measured at 12 hrs post bacterial infection; assay type: functional, organism-based; in short: as §2

SMILES	MIC (Staphylococcus aureus [1]) [µg/mL]	MIC (Staphylococcus aureus [2]) [µg/mL]	MIC (Staphylococcus aureus [3]) [µg/mL]	MIC (Staphylococcus aureus [4]) [µg/mL]	MIC (Staphylococcus aureus [5]) [µg/mL]	MIC (Staphylococcus aureus [6]) [µg/mL]	MIC (Staphylococcus aureus [7]) [µg/mL]	Activity (Staphylococcus aureus [8])	Activity (Mus musculus)	Activity (Staphylococcus aureus [9])
CC(=O)NC[C@H]1CN(c2ccc(N3CCOCC3)c(F)c2)C(=O)O1 [LINEZOLID]	1 (≈ 2.96 µM)	1 (≈ 2.96 µM)	1 (≈ 2.96 µM)	1 (≈ 2.96 µM)	1 (≈ 2.96 µM)	1 (≈ 2.96 µM)	1 (≈ 2.96 µM)	–	–	–
Cc1cc(C)cc(C2=C[C@]34C[C@@H]5C[C@H](O[C@@]5(C)C3)[C@H]4[C@](C)(CCC(=O)Nc3c(O)ccc(C(=O)O)c3O)C2=O)c1	4 (≈ 7.33 µM)	4 (≈ 7.33 µM)	4 (≈ 7.33 µM)	4 (≈ 7.33 µM)	4 (≈ 7.33 µM)	4 (≈ 7.33 µM)	4 (≈ 7.33 µM)	–	–	–
C[C@]12C[C@@]34C=C(c5cc6ccccc6c6ccccc56)C(=O)[C@@](C)(CCC(=O)Nc5c(O)ccc(C(=O)O)c5O)[C@@H]3[C@H](C[C@H]1C4)O2	2 (≈ 3.24 µM)	4 (≈ 6.48 µM)	2 (≈ 3.24 µM)	2 (≈ 3.24 µM)	2 (≈ 3.24 µM)	4 (≈ 6.48 µM)	2 (≈ 3.24 µM)	–	–	–
C[C@]12C[C@@]34C=C(c5cccc(C(F)(F)F)c5)C(=O)[C@@](C)(CCC(=O)Nc5c(O)ccc(C(=O)O)c5O)[C@@H]3[C@H](C[C@H]1C4)O2	8 (≈ 13.7 µM)	8 (≈ 13.7 µM)	4 (≈ 6.83 µM)	4 (≈ 6.83 µM)	8 (≈ 13.7 µM)	8 (≈ 13.7 µM)	8 (≈ 13.7 µM)	–	–	–
C[C@]12C[C@@]34C=C(c5cccc(-c6ccccc6)c5)C(=O)[C@@](C)(CCC(=O)Nc5c(O)ccc(C(=O)O)c5O)[C@@H]3[C@H](C[C@H]1C4)O2	8 (≈ 13.5 µM)	8 (≈ 13.5 µM)	8 (≈ 13.5 µM)	8 (≈ 13.5 µM)	8 (≈ 13.5 µM)	8 (≈ 13.5 µM)	8 (≈ 13.5 µM)	–	–	–
COc1ccccc1C1=C[C@]23C[C@@H]4C[C@H](O[C@@]4(C)C2)[C@H]3[C@](C)(CCC(=O)Nc2c(O)ccc(C(=O)O)c2O)C1=O	16 (≈ 29.2 µM)	16 (≈ 29.2 µM)	8 (≈ 14.6 µM)	8 (≈ 14.6 µM)	16 (≈ 29.2 µM)	16 (≈ 29.2 µM)	16 (≈ 29.2 µM)	–	–	–
C[C@]12C[C@@]34C=C(c5cccc(OC(F)(F)F)c5)C(=O)[C@@](C)(CCC(=O)Nc5c(O)ccc(C(=O)O)c5O)[C@@H]3[C@H](C[C@H]1C4)O2	8 (≈ 13.3 µM)	8 (≈ 13.3 µM)	8 (≈ 13.3 µM)	8 (≈ 13.3 µM)	8 (≈ 13.3 µM)	8 (≈ 13.3 µM)	8 (≈ 13.3 µM)	–	–	–
CN[C@H](CC(C)C)C(=O)N[C@H]1C(=O)N[C@@H](CC(N)=O)C(=O)N[C@H]2C(=O)N[C@H]3C(=O)N[C@H](C(=O)N[C@H](C(=O)O)c4cc(O)cc(O)c4-c4cc3ccc4O)[C@H](O)c3ccc(c(Cl)c3)Oc3cc2cc(c3O[C@@H]2O[C@H](CO)[C@@H](O)[C@H](O)[C@H]2O[C@H]2C[C@](C)(N)[C@H](O)[C@H](C)O2)Oc2ccc(cc2Cl)[C@H]1O [VANCOMYCIN]	–	–	–	–	–	–	–	Active	Non-Toxic	Active
C[C@]12C[C@@]34C=C(c5cccc(O)c5)C(=O)[C@@](C)(CCC(=O)Nc5c(O)ccc(C(=O)O)c5O)[C@@H]3[C@H](C[C@H]1C4)O2	32 (≈ 60 µM)	32 (≈ 60 µM)	32 (≈ 60 µM)	32 (≈ 60 µM)	32 (≈ 60 µM)	32 (≈ 60 µM)	32 (≈ 60 µM)	–	–	–
C[C@]12C[C@@]34C=C(c5ccc(C=O)cc5)C(=O)[C@@](C)(CCC(=O)Nc5c(O)ccc(C(=O)O)c5O)[C@@H]3[C@H](C[C@H]1C4)O2	32 (≈ 58.7 µM)	32 (≈ 58.7 µM)	32 (≈ 58.7 µM)	16 (≈ 29.3 µM)	32 (≈ 58.7 µM)	32 (≈ 58.7 µM)	16 (≈ 29.3 µM)	–	–	–
